# According to ChEMBL document CHEMBL1156736, “Multidentate small-molecule inhibitors of vaccinia H1-related (VHR) phosphatase decrease proliferation of cervix cancer cells” (J Med Chem, 2009):
# How the values were obtained:
# [1] = target: T1, Dual specificity protein phosphatase 3 (Homo sapiens, UniProt P51452); test: Inhibition of recombinant vaccina H1-related phosphatase expressed in Escherichia coli by Michaelis-Menten kinetic studies
# Method in brief: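 E. coli-expressed VHR (GST-fusion, thrombin-cleaved, gel-filtered) preincubated 10 min with several fixed inhibitor concentrations in Bis-Tris pH 6.0 buffer with DTT and 5% DMSO; started with pNPP at 0.2–10 Km; initial rates at 404 nm, no-enzyme corrected; Ki and mode by nonlinear fit to competitive, uncompetitive or mixed models, compared by AICc.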
# [2] = target: T1, Dual specificity protein phosphatase 3; test: Inhibition of recombinant vaccina H1-related phosphatase
# T1 sequence (P51452 whole entry, the tested form may be a part): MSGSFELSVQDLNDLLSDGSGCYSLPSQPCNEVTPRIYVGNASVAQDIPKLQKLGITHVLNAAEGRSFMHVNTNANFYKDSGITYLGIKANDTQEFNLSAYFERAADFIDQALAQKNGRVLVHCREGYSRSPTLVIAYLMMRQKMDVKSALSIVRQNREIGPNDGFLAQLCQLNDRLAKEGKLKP
Structure (SMILES),Ki [1] [µM],IC50 [2] [µM]
Cc1ccc(C)n1-c1ccc(C(=O)O)c(O)c1,12.8,–
S=C(Nc1ccc2c(c1)oc1ccccc12)Nc1cccc2ccccc12,2.94,–
O=C1NC(=S)N(c2ccc(F)cc2)C(=O)/C1=C/c1ccc(Br)o1,12.1,–
O=C(O)C(Cc1ccccc1)N1C(=O)/C(=C/C=C/c2ccccc2)SC1=S (centres undefined),2.01,–
O=C(O)c1cccc(-c2ccc(/C=N/Nc3ccc([N+](=O)[O-])cn3)o2)c1,13.8,–
Cc1ccc(-c2nn(-c3ccccc3)cc2/C=C2\SC(=S)N(CCS(=O)(=O)O)C2=O)cc1,–,3.1
O=C(/C=C/c1ccc(-c2ccccc2[N+](=O)[O-])o1)Nc1ccc(-c2nc3ccccc3o2)cc1,1.76,–
Cc1cc(Br)c(-c2ccc(/C=C3\NC(=S)NC3=O)o2)cc1C,3.19,–
"COc1ccc(OC)c2c1C(=O)c1ccccc1C2=O [1,4-DIMETHOXYANTHRAQUINONE]",3.07,–
O=C1/C(=C/c2ccc(-c3cccc(Cl)c3)o2)SC(=S)N1CCS(=O)(=O)O,3.13,–
O=C1c2cccc3c4ccccc4n(c23)C(=O)C1(O)O,13.8,–
O=C1/C(=C/c2cn(-c3ccccc3)nc2-c2ccc(Cl)cc2)SC(=S)N1CCS(=O)(=O)O,–,1.8
O=C1NC(=S)N(c2cccc(Cl)c2)C(=O)/C1=C\c1ccc[nH]1 (mixture of isomers),3.49,–
COc1ccc(-c2nn(-c3ccccc3)cc2/C=C2\SC(=S)N(CCS(=O)(=O)O)C2=O)cc1,–,1.8
O=C1NC(=O)N(c2cccc(Br)c2)C(=O)/C1=C/c1ccc(-c2ccc(C(=O)O)cc2)o1 (mixture of isomers),16.2,–
O=C1C(Cl)=C/C(=N\S(=O)(=O)c2ccc(Cl)cc2)C(Cl)=C1Cl,13.4,–
O=C(/C=C/c1ccco1)/C=C/c1ccc(-c2ccc(Cl)c(Cl)c2)o1,15.9,–
O=C1/C(=C/c2cn(-c3ccccc3)nc2-c2ccc(S(=O)(=O)N3CCOCC3)cc2)SC(=S)N1CCS(=O)(=O)O,–,2.4
Cc1ccc(C)n1-c1ccc(SCC(=O)O)cc1,2.09,–
O=C1NC(=S)/C(=C/c2ccc(-c3ccc([N+](=O)[O-])cc3)o2)S1,1.86,–
C=CCN1C(=O)/C(=C\C=C\c2ccco2)C(=O)NC1=S (mixture of isomers),15.8,–
COc1ccc(N2C(=O)/C(=C/c3ccc(I)o3)C(=O)NC2=S)cc1 (mixture of isomers),4.44,–
CC1=C(C#N)c2nc(N)c(C#N)c(C)c2/C1=C/c1ccc(-c2ccc(C(=O)O)c(Cl)c2)o1,3.87,–
CCOC(=O)c1[nH]nc2c1C(=O)N(c1ccc(Br)cc1)C2=O,2.64,–
